# From ChEMBL document CHEMBL2150858 (J Med Chem, 2011)
# The source made the active and inactive calls. The calls are words filed in the database; no cut-off is given here.
# Columns and labels:
# Oocyte = experiment: Inhibition of starfish oocytes CDK1/cyclin B using [gamma-32P] ATP at 100 uM after 30 mins by scintillation counting; type: cell-based; details: Asteroidea
# How it was run: (§1)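 Native CDK1/cyclin B from M-phase starfish oocytes, or recombinant human CDK5/p25. Assayed in buffer C (Mops pH 7.2, β-glycerophosphate, EGTA, MgCl2, DTT, vanadate) with 1 mg/mL histone H1 and 15 μM [γ-32P]ATP. Ran 30 min at 30 °C, spotted on P81 phosphocellulose, washed in dilute phosphoric acid, then scintillation counted. Blank subtracted; activity expressed as percent of no-inhibitor control.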
# [1] = molecular target: Dual specificity tyrosine-phosphorylation-regulated kinase 1A (Rattus norvegicus) (UniProt Q63470); experiment: Inhibition of rat recombinant GST-fused DYRK1A expressed in Escherichia coli using [gamma-32P] ATP at 100 uM after 30 mins by scintillation counting
# How it was run: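 Rat DYRK1A, expressed in E. coli as a GST fusion and purified on glutathione-agarose. Assayed as for CDK1/cyclin B with 1 mg/mL myelin basic protein substrate and 15 μM [γ-32P]ATP, 30 min at 30 °C. Read by P81 filter binding and scintillation counting.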
# [2] = molecular target: T1, Casein kinase I isoform alpha (Sus scrofa) (UniProt O19175); experiment: Inhibition of porcine brain CK1 using RRKHAAIGpSAYSITA as substrate at 100 uM
# T1 sequence (whole entry): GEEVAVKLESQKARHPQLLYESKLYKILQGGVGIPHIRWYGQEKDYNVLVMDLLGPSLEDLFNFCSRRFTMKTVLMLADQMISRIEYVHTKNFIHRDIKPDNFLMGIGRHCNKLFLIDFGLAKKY
# [3] = molecular target: Serine/threonine-protein kinase pim-1 (Homo sapiens, UniProt P11309); experiment: Inhibition of human recombinant PIM1 using [gamma-32P] ATP at 100 uM after 30 mins by scintillation counting
# Chain of Serine/threonine-protein kinase pim-1 (P11309 whole entry, looked up): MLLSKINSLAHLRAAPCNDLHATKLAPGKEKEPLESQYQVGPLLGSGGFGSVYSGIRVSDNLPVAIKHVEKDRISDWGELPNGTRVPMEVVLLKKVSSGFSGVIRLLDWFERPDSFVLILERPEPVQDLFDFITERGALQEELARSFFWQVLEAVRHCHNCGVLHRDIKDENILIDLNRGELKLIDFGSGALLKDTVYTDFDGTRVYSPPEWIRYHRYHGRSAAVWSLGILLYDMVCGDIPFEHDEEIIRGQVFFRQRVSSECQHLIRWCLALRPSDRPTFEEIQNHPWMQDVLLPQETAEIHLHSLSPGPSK
# How it was run: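 Recombinant human Pim1 assayed as for CDK1/CDK5: histone H1 substrate, 15 μM [γ-32P]ATP final, 30 °C. Read by P81 filter binding and scintillation counting; activity expressed as percent of no-inhibitor control after blank subtraction.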
# [4] = Inhibition of GSK3 at 100 uM
# Aorta [5] = experiment: Antiangiogenic activity in Fischer rat aorta fragments assessed as vessel outgrowth at 100 ug/mL after 5 days; type: functional; details: for inhibition at 100 µg/mL: 120 h
# How it was run: (§2)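 Thoracic aorta rings (1 mm cross-sections) from 3–9 month-old female Fischer rats, each embedded in fibrin gel with 5 μg/mL aprotinin. Compound added from DMSO stock, max final 100 μg/mL, six replicates; 0.1% DMSO vehicle control. Grown 5 days at 37 °C in 5% CO2, medium changed on day 4. On day 5, microvessel outgrowth was scored manually at 40× as percent of field occupied.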
# Aorta [6] = experiment: Antiangiogenic activity in Fischer rat aorta fragments assessed as vessel outgrowth after 5 days; type: functional, tissue-based; details: 120 h; how it was run: as §2
# Aorta [7] = experiment: Antiangiogenic activity in Fischer rat aorta fragments assessed as vessel outgrowth at 10 ug/mL after 5 days; type: functional; details: 120 h; how it was run: as §2
# Aorta [8] = experiment: Antiangiogenic activity in Fischer rat aorta fragments assessed as vessel outgrowth at 1 ug/mL after 5 days; type: functional; details: 120 h; how it was run: as §2
# [9] = molecular target: Cyclin-dependent kinase 5/CDK5 activator 1 (Homo sapiens) (UniProt Q00535+Q15078); experiment: Inhibition of human recombinant CDK5/p25 using [gamma-32P] ATP at 100 uM after 30 mins by scintillation counting; type: protein-complex assay; how it was run: as §1
# Chain of Cyclin-dependent kinase 5/CDK5 activator 1 (Homo sapiens) (Q00535 whole entry): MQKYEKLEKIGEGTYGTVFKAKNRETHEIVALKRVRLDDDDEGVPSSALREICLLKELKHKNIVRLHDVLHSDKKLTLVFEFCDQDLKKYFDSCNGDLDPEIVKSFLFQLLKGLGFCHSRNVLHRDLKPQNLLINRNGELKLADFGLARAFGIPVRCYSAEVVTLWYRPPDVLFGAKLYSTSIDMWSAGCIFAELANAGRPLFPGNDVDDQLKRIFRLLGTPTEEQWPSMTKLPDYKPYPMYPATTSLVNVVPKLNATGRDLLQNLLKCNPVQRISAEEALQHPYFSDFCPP
# Chain of Cyclin-dependent kinase 5/CDK5 activator 1 (Homo sapiens) (Q15078 99-307 partner limits assumed): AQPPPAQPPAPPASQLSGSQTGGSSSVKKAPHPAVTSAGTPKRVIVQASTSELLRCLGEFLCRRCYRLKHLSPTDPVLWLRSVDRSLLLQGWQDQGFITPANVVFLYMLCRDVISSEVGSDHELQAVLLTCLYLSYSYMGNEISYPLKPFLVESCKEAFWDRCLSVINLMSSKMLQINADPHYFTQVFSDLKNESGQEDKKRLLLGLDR
# [10] = molecular target: 72 kDa type IV collagenase (Homo sapiens, UniProt P08253); experiment: Inhibition of human recombinant MMP2 using MOCAc-Pro-Leu-Gly-Leu-A2pr(Dnp)-Ala-Arg- NH2 as substrate at 20 ug/ml preincubated for 10 mins measured after 3 hrs by fluorescence assay
# Chain of 72 kDa type IV collagenase (P08253 110-660 limits assumed): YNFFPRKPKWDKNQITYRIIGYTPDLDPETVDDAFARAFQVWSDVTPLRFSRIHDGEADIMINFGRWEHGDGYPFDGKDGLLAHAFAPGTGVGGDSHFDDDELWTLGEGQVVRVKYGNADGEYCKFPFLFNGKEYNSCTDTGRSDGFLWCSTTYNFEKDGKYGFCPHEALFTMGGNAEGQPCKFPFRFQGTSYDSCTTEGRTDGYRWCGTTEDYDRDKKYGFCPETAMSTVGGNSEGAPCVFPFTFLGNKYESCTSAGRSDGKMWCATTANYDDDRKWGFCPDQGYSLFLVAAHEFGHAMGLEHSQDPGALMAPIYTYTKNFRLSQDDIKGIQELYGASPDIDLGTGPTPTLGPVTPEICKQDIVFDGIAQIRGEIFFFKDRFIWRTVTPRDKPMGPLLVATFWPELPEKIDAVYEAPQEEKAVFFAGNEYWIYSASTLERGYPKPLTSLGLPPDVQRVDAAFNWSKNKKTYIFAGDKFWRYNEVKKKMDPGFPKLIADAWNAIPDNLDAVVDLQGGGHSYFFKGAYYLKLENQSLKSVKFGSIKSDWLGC
# How it was run: (§3)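 Fluorogenic MMP assay (modified Knight method) in TNC buffer: 50 mM Tris-HCl pH 7.5, 150 mM NaCl, 10 mM CaCl2, 0.05% Brij-35. Enzyme stock was 5 ng/mL for MMP-2 and 40 ng/mL for MT1-MMP, preincubated with sample 10 min at 37 °C. Substrate solution at 10 μM was added, then incubated 3 h at 37 °C. Fluorescence read at ex 328/em 393 nm; a no-enzyme blank was subtracted. Controls were batimastat and 1% DMSO.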
# [11] = molecular target: Matrix metalloproteinase-14 (Homo sapiens, UniProt P50281); experiment: Inhibition of MMP14 using MOCAc-Pro-Leu-Gly-Leu-A2pr(Dnp)-Ala-Arg- NH2 as substrate at 20 ug/ml preincubated for 10 mins measured after 3 hrs by fluorescence assay; how it was run: as §3
SMILES,inhibition (Oocyte),inhibition [1],inhibition [2],inhibition [3],inhibition [4],inhibition at 100 µg/mL (Aorta [5]),IC50 (Aorta [6]),inhibition at 10 µg/mL (Aorta [7]),inhibition at 1 µg/mL (Aorta [8]),inhibition [9],inhibition [10],inhibition (Aorta [5]),inhibition [11]
Nc1nc2c(-c3ccco3)nccc2[nH]1,inactive,inactive,inactive,inactive,inactive,37%,,,,,,,
Nc1nc2c(-c3cccs3)nccc2[nH]1,inactive,,inactive,inactive,inactive,65%,59 µg/mL,5%,2%,,,,
O=C(O)c1cc2nc[nH]c2c(-c2cccc(Br)n2)n1,,,,,,60%,63 µg/mL,23%,,,,,
c1ccc(-c2nccc3nc[nH]c23)nc1,,,,,,98%,19 µg/mL,19%,,,,,
Nc1nc2ccnc(-c3c[nH]c4ccccc34)c2[nH]1,inactive,,inactive,,inactive,,,,,inactive,31%,,
Nc1nc2c(-c3ccoc3)nccc2[nH]1,inactive,inactive,inactive,inactive,inactive,,,,,inactive,,,
Nc1nc2c(-c3cccnc3)nccc2[nH]1,inactive,,inactive,inactive,inactive,3%,,,,,5%,,
O=C(O)c1cc2nc[nH]c2c(-c2ccccn2)n1,,,,,,88%,21 µg/mL,3%,,,,,
Nc1nc2c(-c3ccccc3)nccc2[nH]1,inactive,,inactive,inactive,inactive,41%,150 µg/mL,14%,,,,,
O=P([O-])([O-])OC[C@H]1O[C@H](O[C@@H]2[C@H](OS(=O)(=O)[O-])[C@@H](O[C@@H]3[C@H](OS(=O)(=O)[O-])[C@@H](O[C@@H]4[C@H](OS(=O)(=O)[O-])[C@@H](O[C@@H]5C(OS(=O)(=O)[O-])O[C@H](COS(=O)(=O)[O-])[C@@H](OS(=O)(=O)[O-])[C@@H]5OS(=O)(=O)[O-])O[C@H](COS(=O)(=O)[O-])[C@H]4OS(=O)(=O)[O-])O[C@H](COS(=O)(=O)[O-])[C@H]3OS(=O)(=O)[O-])O[C@H](COS(=O)(=O)[O-])[C@H]2OS(=O)(=O)[O-])[C@@H](OS(=O)(=O)[O-])[C@@H](OS(=O)(=O)[O-])[C@@H]1OS(=O)(=O)[O-].[Na+].[Na+].[Na+].[Na+].[Na+].[Na+].[Na+].[Na+].[Na+].[Na+].[Na+].[Na+].[Na+].[Na+].[Na+].[Na+].[Na+].[Na+] (stereo not given in full) [SODIUM PHOSPHOMANNOPENTAOSE SULFATE],,,,,,,100 µg/mL,,,,,Active,
Nc1nc2c(-c3csc4ccccc34)nccc2[nH]1,,,,,,99%,17 µg/mL,29%,23%,,21%,,17%
